Reference: ChEMBL document CHEMBL1134346, “Labeling and evaluation of N-[11C]methylated quinoline-2-carboxamides as potential radioligands for visualization of peripheral benzodiazepine receptors” (J Med Chem, 2001)

Columns and labels:
Rattus norvegicus [1] = species on record: Rattus norvegicus; assay: Tissue (plasma) distribution in Albino male CD rats after 90 minutes expressed as percent of injected dose per gram of organ.; type: ADME, organism-based; settings: in vivo, 1.5 h
In short: (§1)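 Male albino CD rats (225-250 g) received the 11C-labelled radioligand in saline by tail-vein injection. Three rats per time point were decapitated under light ether anaesthesia at 5, 15, 30, 60 or 90 min. Blood was collected heparinized and plasma separated by centrifugation. The pituitary was dissected from the brain. Lung, liver (three-lobe pieces) and right deltoid muscle were sampled, washed in cold saline, gamma-counted and weighed. Results are %I.D./g.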

[2] = target: Translocator protein (Rattus norvegicus) (UniProt P16257); assay: Tissue (blood) concentration of radioactivity at 30 min post-injection into Albino male CD rats after pretreatment with cold PK 11195.; type: functional, tissue-based
Sequence of Translocator protein (Rattus norvegicus) (P16257 whole entry, looked up): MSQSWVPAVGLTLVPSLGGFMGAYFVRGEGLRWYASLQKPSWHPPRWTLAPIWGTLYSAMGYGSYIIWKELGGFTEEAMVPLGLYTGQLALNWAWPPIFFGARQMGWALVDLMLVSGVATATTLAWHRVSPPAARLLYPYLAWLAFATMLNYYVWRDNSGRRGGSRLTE
In short: (§2)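 Separate groups of five rats received tail-vein PK 11195 (1.4-1.6 mg; 5 mg/kg) in 30 µL DMSO:EtOH 1:1, or vehicle alone, immediately before iv radioligand (90-170 µCi in saline, 0.9-1 Ci/µmol). Rats were decapitated at 30 min and tissues gamma-counted; values are %I.D./g.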

Rattus norvegicus [3] = species on record: Rattus norvegicus; assay: Tissue (spleen) distribution in Albino male CD rats after 15 minutes expressed as percent of injected dose per gram of organ.; type: ADME, organism-based; settings: in vivo, 0.25 h
[4] = target: Translocator protein (Rattus norvegicus) (UniProt P16257); assay: Tissue (pituitary) concentration of radioactivity at 30 min post-injection into Albino male CD rats after pretreatment with cold PK 11195.; type: functional, tissue-based; settings: Pituitary gland
In short: (§3)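 Blocking study in male albino CD rats, five per group. Immediately before the 11C radioligand (in saline, i.v. tail vein), rats received 30 µL tail-vein PK 11195 (5 mg/kg; 1.4-1.6 mg) in DMSO:EtOH 1:1, or vehicle. Rats were decapitated at 30 min. Tissues were dissected, washed, gamma-counted and weighed as in the biodistribution study. Results are %I.D./g.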

Rattus norvegicus [5] = species on record: Rattus norvegicus; assay: Tissue (liver) distribution in Albino male CD rats after 90 minutes expressed as percent of injected dose per gram of organ.; type: ADME, organism-based; settings: in vivo, 1.5 h; in short: as §1
Rattus norvegicus [6] = species on record: Rattus norvegicus; assay: Tissue (testicle) distribution in Albino male CD rats after 60 minutes expressed as percent of injected dose per gram of organ.; type: ADME, organism-based; settings: in vivo, 1 h; in short: as §1
Rattus norvegicus [7] = species on record: Rattus norvegicus; assay: Tissue (lung) distribution in Albino male CD rats after 5 minutes expressed as percent of injected dose per gram of organ.; type: ADME, organism-based; settings: in vivo; in short: as §1
Rattus norvegicus [8] = species on record: Rattus norvegicus; assay: Tissue (plasma) distribution in Albino male CD rats after 15 minutes expressed as percent of injected dose per gram of organ.; type: ADME, organism-based; settings: in vivo, 0.25 h; in short: as §1
Rattus norvegicus [9] = species on record: Rattus norvegicus; assay: Tissue (spleen) distribution in Albino male CD rats after 5 minutes expressed as percent of injected dose per gram of organ.; type: ADME, organism-based; settings: in vivo; in short: as §1
Rattus norvegicus [10] = species on record: Rattus norvegicus; assay: Tissue (muscle) distribution in Albino male CD rats after 5 minutes expressed as percent of injected dose per gram of organ.; type: ADME, organism-based; settings: in vivo; in short: as §1
Rattus norvegicus [11] = species on record: Rattus norvegicus; assay: Tissue (cortex) distribution in Albino male CD rats after 15 minutes expressed as percent of injected dose per gram of organ.; type: ADME, organism-based; settings: in vivo, 0.25 h
In short: (§4)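 Radioligand given in saline into tail vein of male albino CD rats (225-250 g); 100-200 µCi per animal, 1-2 Ci/µmol at injection depending on radioligand. Three rats per time point were decapitated under light ether anaesthesia. Blood, plasma, brain regions and washed organs were weighed and gamma-counted. Uptake is %I.D./g tissue, mean ± SD.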

Rattus norvegicus [12] = species on record: Rattus norvegicus; assay: Tissue (lung) distribution in Albino male CD rats after 15 minutes expressed as percent of injected dose per gram of organ.; type: ADME, organism-based; settings: in vivo, 0.25 h; in short: as §1
Rattus norvegicus [13] = species on record: Rattus norvegicus; assay: Tissue (kidney) distribution in Albino male CD rats after 30 minutes expressed as percent of injected dose per gram of organ.; type: ADME, organism-based; settings: in vivo, 0.5 h; in short: as §4
Rattus norvegicus [14] = species on record: Rattus norvegicus; assay: Tissue (heart) distribution in Albino male CD rats after 90 minutes expressed as percent of injected dose per gram of organ.; type: ADME, organism-based; settings: in vivo, 1.5 h; in short: as §4
Rattus norvegicus [15] = species on record: Rattus norvegicus; assay: Tissue (pituitary) distribution in Albino male CD rats after 5 minutes expressed as percent of injected dose per gram of organ.; type: ADME, organism-based, Pituitary gland; settings: in vivo; in short: as §1
Rattus norvegicus [16] = species on record: Rattus norvegicus; assay: Tissue (plasma) distribution in Albino male CD rats after 30 minutes expressed as percent of injected dose per gram of organ.; type: ADME, organism-based; settings: in vivo, 0.5 h; in short: as §1
Rattus norvegicus [17] = species on record: Rattus norvegicus; assay: Tissue (cerebellum) distribution in Albino male CD rats after 30 minutes expressed as percent of injected dose per gram of organ.; type: ADME, organism-based; settings: in vivo, 0.5 h; in short: as §4
Rattus norvegicus [18] = species on record: Rattus norvegicus; assay: Tissue (muscle) distribution in Albino male CD rats after 60 minutes expressed as percent of injected dose per gram of organ.; type: ADME, organism-based; settings: in vivo, 1 h; in short: as §1
Rattus norvegicus [19] = species on record: Rattus norvegicus; assay: Tissue (pituitary) distribution in Albino male CD rats after 90 minutes expressed as percent of injected dose per gram of organ.; type: ADME, organism-based, Pituitary gland; settings: in vivo, 1.5 h; in short: as §1
Rattus norvegicus [20] = species on record: Rattus norvegicus; assay: Tissue (cortex) distribution in Albino male CD rats after 60 minutes expressed as percent of injected dose per gram of organ.; type: ADME, organism-based; settings: in vivo, 1 h; in short: as §4
[21] = target: Translocator protein (Rattus norvegicus) (UniProt P16257); assay: Tissue (spleen) concentration of radioactivity at 30 min post-injection into Albino male CD rats after pretreatment with cold PK 11195.; type: functional, tissue-based; in short: as §3
Rattus norvegicus [22] = species on record: Rattus norvegicus; assay: Tissue (lung) distribution in Albino male CD rats after 30 minutes expressed as percent of injected dose per gram of organ.; type: ADME, organism-based; settings: in vivo, 0.5 h; in short: as §1
Rattus norvegicus [23] = species on record: Rattus norvegicus; assay: Tissue (testicle) distribution in Albino male CD rats after 15 minutes expressed as percent of injected dose per gram of organ.; type: ADME, organism-based; settings: in vivo, 0.25 h; in short: as §1
Rattus norvegicus [24] = species on record: Rattus norvegicus; assay: Tissue (muscle) distribution in Albino male CD rats after 90 minutes expressed as percent of injected dose per gram of organ.; type: ADME, organism-based; settings: in vivo, 1.5 h; in short: as §1
Rattus norvegicus [25] = species on record: Rattus norvegicus; assay: Tissue (pituitary) concentration of radioactivity at 30 min post-injection into Albino male CD rats with vehicle.; type: ADME, organism-based, Pituitary gland; settings: in vivo, 0.5 h; in short: as §3
Rattus norvegicus [26] = species on record: Rattus norvegicus; assay: Tissue (heart) distribution in Albino male CD rats after 30 minutes expressed as percent of injected dose per gram of organ.; type: ADME, organism-based; settings: in vivo, 0.5 h; in short: as §4
Rattus norvegicus [27] = species on record: Rattus norvegicus; assay: Tissue (spleen) distribution in Albino male CD rats after 90 minutes expressed as percent of injected dose per gram of organ.; type: ADME, organism-based; settings: in vivo, 1.5 h
Rattus norvegicus [28] = species on record: Rattus norvegicus; assay: Tissue (heart) distribution in Albino male CD rats after 60 minutes expressed as percent of injected dose per gram of organ.; type: ADME, organism-based; settings: in vivo, 1 h; in short: as §4
[29] = target: Translocator protein (Rattus norvegicus) (UniProt P16257); assay: Tissue (heart) concentration of radioactivity at 30 min post-injection into Albino male CD rats after pretreatment with cold PK 11195.; type: functional; in short: as §2
Rattus norvegicus [30] = species on record: Rattus norvegicus; assay: Tissue (kidney) distribution in Albino male CD rats after 15 minutes expressed as percent of injected dose per gram of organ.; type: ADME, organism-based; settings: in vivo, 0.25 h; in short: as §4
Rattus norvegicus [31] = species on record: Rattus norvegicus; assay: Tissue (blood) distribution in Albino male CD rats after 60 minutes expressed as percent of injected dose per gram of organ.; type: ADME, organism-based; settings: in vivo, 1 h; in short: as §4
Rattus norvegicus [32] = species on record: Rattus norvegicus; assay: Tissue (spleen) distribution in Albino male CD rats after 30 minutes expressed as percent of injected dose per gram of organ.; type: ADME, organism-based; settings: in vivo, 0.5 h; in short: as §1
[33] = target: Translocator protein (Rattus norvegicus) (UniProt P16257); assay: Tissue (kidney) concentration of radioactivity at 30 min post-injection into Albino male CD rats after pretreatment with cold PK 11195.; type: functional, tissue-based; in short: as §2
Rattus norvegicus [34] = species on record: Rattus norvegicus; assay: Tissue (cortex) distribution in Albino male CD rats after 30 minutes expressed as percent of injected dose per gram of organ.; type: ADME, organism-based; settings: in vivo, 0.5 h; in short: as §4
Rattus norvegicus [35] = species on record: Rattus norvegicus; assay: Tissue (muscle) distribution in Albino male CD rats after 30 minutes expressed as percent of injected dose per gram of organ.; type: ADME, organism-based; settings: in vivo, 0.5 h; in short: as §1
Rattus norvegicus [36] = species on record: Rattus norvegicus; assay: Tissue (kidney) distribution in Albino male CD rats after 90 minutes expressed as percent of injected dose per gram of organ.; type: ADME, organism-based; settings: in vivo, 1.5 h; in short: as §4
Rattus norvegicus [37] = species on record: Rattus norvegicus; assay: Tissue (plasma) distribution in Albino male CD rats after 5 minutes expressed as percent of injected dose per gram of organ.; type: ADME, organism-based; settings: in vivo; in short: as §1
Rattus norvegicus [38] = species on record: Rattus norvegicus; assay: Tissue (muscle) concentration of radioactivity at 30 min post-injection into Albino male CD rats with vehicle.; type: ADME, organism-based; settings: in vivo, 0.5 h; in short: as §3
Rattus norvegicus [39] = species on record: Rattus norvegicus; assay: Tissue (lung) distribution in Albino male CD rats after 90 minutes expressed as percent of injected dose per gram of organ.; type: ADME, organism-based; settings: in vivo, 1.5 h; in short: as §1
Rattus norvegicus [40] = species on record: Rattus norvegicus; assay: Tissue (adrenal gland) distribution in Albino male CD rats after 60 minutes expressed as percent of injected dose per gram of organ.; type: ADME, organism-based; settings: in vivo, 1 h; in short: as §4

- I.D./g (Rattus norvegicus [1]): 0.05%
- I.D./g [2]: > 0.02%
- I.D./g (Rattus norvegicus [3]): 1.27%
- I.D./g [4]: > 0.09%
- I.D./g (Rattus norvegicus [5]): 0.4%
- I.D./g (Rattus norvegicus [6]): 0.15%
- I.D./g (Rattus norvegicus [7]): 4%
- I.D./g (Rattus norvegicus [8]): 0.09%
- I.D./g (Rattus norvegicus [9]): 0.28%
- I.D./g (Rattus norvegicus [10]): 0.19%
- I.D./g (Rattus norvegicus [11]): 0.17%
- I.D./g (Rattus norvegicus [12]): 3.32%
- I.D./g (Rattus norvegicus [13]): 1.05%
- I.D./g (Rattus norvegicus [14]): 2.38%
- I.D./g (Rattus norvegicus [15]): 0.33%
- I.D./g (Rattus norvegicus [16]): 0.06%
- I.D./g (Rattus norvegicus [17]): 0.12%
- I.D./g (Rattus norvegicus [18]): 0.14%
- I.D./g (Rattus norvegicus [19]): 0.15%
- I.D./g (Rattus norvegicus [20]): 0.06%
- I.D./g [21]: < 0.02%
- I.D./g (Rattus norvegicus [22]): 2%
- I.D./g (Rattus norvegicus [23]): 0.12%
- I.D./g (Rattus norvegicus [24]): 0.21%
- I.D./g (Rattus norvegicus [25]): 0.11%
- I.D./g (Rattus norvegicus [26]): 2.58%
- I.D./g (Rattus norvegicus [27]): 1.56%
- I.D./g (Rattus norvegicus [28]): 2.09%
- I.D./g [29]: < 0.04%
- I.D./g (Rattus norvegicus [30]): 1.17%
- I.D./g (Rattus norvegicus [31]): 0.06%
- I.D./g (Rattus norvegicus [32]): 1.46%
- I.D./g [33]: < 0.05%
- I.D./g (Rattus norvegicus [34]): 0.09%
- I.D./g (Rattus norvegicus [35]): 0.26%
- I.D./g (Rattus norvegicus [36]): 1.34%
- I.D./g (Rattus norvegicus [37]): 0.16%
- I.D./g (Rattus norvegicus [38]): 0.03%
- I.D./g (Rattus norvegicus [39]): 1.21%
- I.D./g (Rattus norvegicus [40]): 4%
Structure (SMILES): Cc1c(C(=O)N(C)Cc2ccccc2)nc2ccccc2c1-c1ccccc1
